Data set [1] in a line: Selectivity index, ratio of CC50 for human Huh-7 cells to IC50 for antiviral activity against HCoV-229E harboring luciferase reporter gene infected in human Huh-7 cells. The class given is toxicity, cell-based. The settings on record: read-out: Ratio CC50/IC50. A digest of the protocol: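 Huh-7 cells (6×10^4/well) seeded and held 16 h at 37 °C, 5% CO₂, then treated 24 h with increasing compound concentrations. MTS viability read as formazan absorbance at 490 nm; CC50 derived, 3 experiments. Ratio taken against IC50 from the luciferase-reporter HCoV-229E infection assay in Huh-7 cells (MOI 0.5, 1 h plus 6 h).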
(In general: Reporter assays use an easily measured gene product as a stand-in for the process of interest.)

Data set [2] relates to Human coronavirus 229E. Description: Antiviral activity against HCoV-229E harboring luciferase reporter gene infected in human Huh-7 cells assessed as reduction in viral replication pre-incubated for 1 hrs followed by replacement with fresh media for 6 hrs by renilla luciferase based luminometer analysis. The class given is functional, organism-based. In short, it runs like this:
(§1)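 Huh-7 or Huh-7/TMPRSS2 cells in DMEM GlutaMAX-I with 10% FBS. Inoculated with luciferase-reporter HCoV-229E at MOI 0.5 for 1 h at 37 °C with compound at increasing concentrations (highest 50 μM). Virus then replaced by compound-containing medium for 6 h. Lysed for Renilla luciferase luminescence, normalised to DMSO control. Triplicate measures, 3 independent experiments, mean ± SEM.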

The test system of data set [3] is Human coronavirus 229E. Description: Antiviral activity against HCoV-229E harboring luciferase reporter gene infected in human Huh-7 cells expressing TMPRSS2 assessed as reduction in viral replication pre-incubated for 1 hrs followed by replacement with fresh media for 6 hrs by renilla luciferase based luminometer analysis. To be noted: time 7.0 hrs. The class given is functional, organism-based. A digest of the protocol:
as §1

In data set [4] the test system is Human coronavirus 229E. Description: Antiviral activity against HCoV-229E harboring luciferase reporter gene infected in human Huh-7 cells assessed as reduction in viral replication upto 50 uM pre-incubated for 1 hrs followed by replacement with fresh media for 6 hrs by renilla luciferase based luminometer analysis. The class given is functional, organism-based. To be noted: time 7.0 hrs. In short, it runs like this: as §1

Data set [5] has as its system Human coronavirus 229E. The data set is described as follows: Antiviral activity against HCoV-229E harboring luciferase reporter gene infected in human Huh-7 cells expressing TMPRSS2 assessed as reduction in viral replication upto 50 uM pre-incubated for 1 hrs followed by replacement with fresh media for 6 hrs by renilla luciferase based luminometer analysis. The format is functional, organism-based. The settings on record: time 7.0 hrs. In short, it runs like this: as §1

The structures appear in SMILES notation. Active and inactive are the calls of the source. The rule behind the calls is not given here.

As a reminder, the IC50 is the concentration that gives 50% inhibition.

As for `C=C(C=O)[C@H]1CC=C2[C@H](OC(=O)/C(C)=C/CCCCCCC)CC[C@H](C(=O)O)[C@@]2(C)C1`, the selectivity ratio in data set [1] stood at 2.57. In the data set with Human coronavirus 229E [2], the IC50 was found to be 18.1 µM. Moreover, the result in the data set on Human coronavirus 229E [2] (time 7.0 hrs) and in the data set with Human coronavirus 229E [3] was Active.
On to `C=C(C=O)[C@H]1CC=C2[C@H](OC(=O)/C(C)=C/C=C/CCCCC)CC[C@H](C(=O)O)[C@@]2(C)C1`, for which the result with Human coronavirus 229E [4] and in the data set on Human coronavirus 229E [5] was inactive.
